Experiments:
Cryptococcus neoformans [1] = test: Antimicrobial activity against Cryptococcus neoformans ATCC 90113 by CLSI method; type: functional
Procedure, shortened: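 C. neoformans in Sabouraud dextrose broth, inoculum per the 0.5 McFarland standard. Saline serial dilutions of DMSO samples were tested in duplicate, with a final top concentration of 20 μg/mL. OD 630 nm was read before and after incubation. IC50 was derived from % growth versus concentration. MIC was judged visually as the lowest concentration with no detectable growth. Amphotericin B served as the drug control.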

Candida albicans [2] = test: Antimicrobial activity against Candida albicans ATCC 90028 by CLSI method; type: functional
Procedure, shortened: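 C. albicans inoculum was made to the 0.5 McFarland standard in Sabouraud dextrose broth or RPMI 1640. Samples came from DMSO stocks serially diluted in saline, in duplicate, starting at a final 20 μg/mL. Plates were read at OD 630 nm before and after incubation. IC50 came from the % growth versus concentration plot; MIC was the lowest concentration with no visible growth. Included: growth, solvent and blank controls, plus amphotericin B.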

Aspergillus fumigatus [3] = test: Antimicrobial activity against Aspergillus fumigatus ATCC 90906 by CLSI method; type: functional
Procedure, shortened: (§1)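 Modified CLSI broth microdilution. DMSO stocks were serially diluted in saline and run in duplicate. Inoculum was set by the 0.5 McFarland standard in YM broth for MIC, or in RPMI-1640 + 5% Alamar Blue for IC50. The top final concentration was 20 μg/mL. Fluorescence (544ex/590em) was read before and after incubation. IC50 was taken from % growth versus concentration; MIC was read visually as no blue-to-pink change.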

Cryptococcus neoformans [4] = test: Antimicrobial activity against Cryptococcus neoformans ATCC 90113 by alamar blue assay; type: functional, organism-based
Candida albicans [5] = test: Antimicrobial activity against Candida albicans ATCC 90028 by alamar blue assay; type: functional, organism-based
Aspergillus fumigatus [6] = test: Antimicrobial activity against Aspergillus fumigatus ATCC 90906 by alamar blue assay; type: functional, organism-based; procedure, shortened: as §1
Nakaseomyces glabratus [7] = test: Antimicrobial activity against Candida glabrata ATCC 90030 by CLSI method; type: functional
Procedure, shortened: (§2)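 Modified CLSI microdilution. DMSO samples were serially diluted in saline and tested in duplicate against inoculum adjusted by the 0.5 McFarland standard. The final test range started at 20 μg/mL. Plates were read before and after incubation. IC50 came from % growth versus concentration; MIC was the lowest concentration without visible growth. Growth, solvent, blank and amphotericin B controls were on each plate.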

Pichia kudriavzevii [8] = test: Antimicrobial activity against Candida krusei ATCC 6258 by CLSI method; type: functional; procedure, shortened: as §2
Nakaseomyces glabratus [9] = test: Antimicrobial activity against Candida glabrata ATCC 90030 by alamar blue assay; type: functional, organism-based
Pichia kudriavzevii [10] = test: Antimicrobial activity against Candida krusei ATCC 6258 by alamar blue assay; type: functional, organism-based
[11] = Selectivity index, ratio of TC50 for african green monkey Vero cells to IC50 for Cryptococcus neoformans ATCC 90113; type: toxicity, cell-based; details: read-out: Selectivity Index
Vero = test: Cytotoxicity against african green monkey Vero cells at 10 ug/ml after 48 hrs by neutral red assay; type: cell-based; details: chlorocebus sabaeus
Procedure, shortened: (§3)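 VERO kidney cells were seeded at 25,000 cells/well and incubated 24 h. Samples were added up to 10 μg/mL and incubated a further 48 h. Viable cells were counted by neutral red uptake. IC50 came from growth-inhibition dose curves. Doxorubicin was the positive control and DMSO the vehicle control.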

[12] = Cytotoxicity against african green monkey Vero cells after 48 hrs by neutral red assay; type: cell-based; details: chlorocebus sabaeus, read-out: TC50; procedure, shortened: as §3

| Structure (SMILES) | MFC (Cryptococcus neoformans [1]) | MIC (Cryptococcus neoformans [1]) | MFC (Candida albicans [2]) | MIC (Candida albicans [2]) | MFC (Aspergillus fumigatus [3]) | MIC (Aspergillus fumigatus [3]) | IC50 (Cryptococcus neoformans [4]) | IC50 (Candida albicans [5]) | IC50 (Aspergillus fumigatus [6]) | MFC (Nakaseomyces glabratus [7]) | MIC (Nakaseomyces glabratus [7]) | MFC (Pichia kudriavzevii [8]) | MIC (Pichia kudriavzevii [8]) | IC50 (Nakaseomyces glabratus [9]) | IC50 (Pichia kudriavzevii [10]) | selectivity ratio [11] | Activity (Vero) | CC50 at 48 h [12] |
| --- | --- | --- | --- | --- | --- | --- | --- | --- | --- | --- | --- | --- | --- | --- | --- | --- | --- | --- |
| FC(F)(F)c1ccc(Sc2cc3ccccc3[n+](CCCCCC3CCCCC3)c2)cc1.[I-] | 0.6 µg/mL | 0.6 µg/mL | 2.5 µg/mL | 2.5 µg/mL | > 20 µg/mL | 2.5 µg/mL | 0.3 µg/mL | 0.8 µg/mL | 1.7 µg/mL | 10 µg/mL | 10 µg/mL | 5 µg/mL | 2.5 µg/mL | 4.7 µg/mL | 1.3 µg/mL | > 33 | Non-toxic | – |
| N#Cc1cccc(Sc2cc3ccccc3[n+](CCCCCC3CCCCC3)c2)c1.[I-] | 5 µg/mL | 1.3 µg/mL | 20 µg/mL | 20 µg/mL | > 20 µg/mL | 20 µg/mL | 0.7 µg/mL | 6.7 µg/mL | 19 µg/mL | 20 µg/mL | 20 µg/mL | 10 µg/mL | 5 µg/mL | 13 µg/mL | 1.4 µg/mL | > 14 | Non-toxic | – |
| Brc1ccc(Sc2cc3ccccc3[n+](CCCCCc3ccccc3)c2)cc1.[I-] | 10 µg/mL | 10 µg/mL | > 20 µg/mL | 20 µg/mL | > 20 µg/mL | 10 µg/mL | 2 µg/mL | 8.5 µg/mL | 3.5 µg/mL | – | – | – | – | – | – | – | Non-toxic | – |
| FC(F)(F)c1cccc(Sc2cc3ccccc3[n+](CCCCCC3CCCCC3)c2)c1.[I-] | 0.6 µg/mL | 0.6 µg/mL | 5 µg/mL | 2.5 µg/mL | > 20 µg/mL | 2.5 µg/mL | 0.4 µg/mL | 1.3 µg/mL | 2.2 µg/mL | 10 µg/mL | 10 µg/mL | 2.5 µg/mL | 2.5 µg/mL | 4.6 µg/mL | 1.2 µg/mL | > 25 | Non-toxic | – |
| Fc1cccc(Sc2cc3ccccc3[n+](CCCCCc3ccccc3)c2)c1.[I-] | > 20 µg/mL | 10 µg/mL | > 20 µg/mL | > 20 µg/mL | > 20 µg/mL | 20 µg/mL | 7 µg/mL | > 20 µg/mL | 5 µg/mL | – | – | – | – | – | – | – | Non-toxic | – |
| N#Cc1ccccc1Sc1cc2ccccc2[n+](CCCCCC2CCCCC2)c1.[I-] | 10 µg/mL | 1.3 µg/mL | 10 µg/mL | 10 µg/mL | 20 µg/mL | 19 µg/mL | 1.1 µg/mL | 3.3 µg/mL | 5 µg/mL | 20 µg/mL | 20 µg/mL | 5 µg/mL | 2.5 µg/mL | 12 µg/mL | 0.7 µg/mL | 9.1 | – | 10 µg/mL |
| Fc1ccccc1Sc1cc2ccccc2[n+](CCCCCc2ccccc2)c1.[I-] | > 20 µg/mL | 20 µg/mL | > 20 µg/mL | > 20 µg/mL | > 20 µg/mL | 20 µg/mL | 9.5 µg/mL | > 20 µg/mL | 9 µg/mL | – | – | – | – | – | – | – | Non-toxic | – |
| FC(F)(F)c1cccc(Sc2cc3ccccc3[n+](CCCCCc3ccccc3)c2)c1.[I-] | 10 µg/mL | 5 µg/mL | > 20 µg/mL | > 20 µg/mL | > 20 µg/mL | > 20 µg/mL | 2.1 µg/mL | 14 µg/mL | 17 µg/mL | – | – | – | – | – | – | – | Non-toxic | – |
| FC(F)(F)c1ccccc1Sc1cc2ccccc2[n+](CCCCCc2ccccc2)c1.[I-] | 10 µg/mL | 5 µg/mL | > 20 µg/mL | > 20 µg/mL | > 20 µg/mL | > 20 µg/mL | 2.2 µg/mL | 12 µg/mL | 6.9 µg/mL | – | – | – | – | – | – | – | Non-toxic | – |
| Cc1cccc(Sc2cc3ccccc3[n+](CCCCCC3CCCCC3)c2)c1.[I-] | 0.4 µg/mL | 0.3 µg/mL | 5 µg/mL | 2.5 µg/mL | 5 µg/mL | 5 µg/mL | 0.2 µg/mL | 1.4 µg/mL | 3.5 µg/mL | 10 µg/mL | 10 µg/mL | 1.3 µg/mL | 0.6 µg/mL | 5.5 µg/mL | 0.4 µg/mL | 19 | – | 3.7 µg/mL |
| Cc1ccccc1Sc1cc2ccccc2[n+](CCCCCc2ccccc2)c1.[I-] | 20 µg/mL | 5 µg/mL | > 20 µg/mL | > 20 µg/mL | > 20 µg/mL | > 20 µg/mL | 4 µg/mL | > 20 µg/mL | > 20 µg/mL | – | – | – | – | – | – | – | Non-toxic | – |
| COc1cccc(Sc2cc3ccccc3[n+](CCCCCC3CCCCC3)c2)c1.[I-] | 2.5 µg/mL | 0.6 µg/mL | 10 µg/mL | 5 µg/mL | 20 µg/mL | 10 µg/mL | 0.4 µg/mL | 2.7 µg/mL | 5.5 µg/mL | > 20 µg/mL | 20 µg/mL | 1.3 µg/mL | 1.3 µg/mL | 16 µg/mL | 0.6 µg/mL | 11 | – | 4.5 µg/mL |
| Fc1ccc(Sc2cc3ccccc3[n+](CCCCCc3ccccc3)c2)cc1.[I-] | > 20 µg/mL | 20 µg/mL | > 20 µg/mL | > 20 µg/mL | > 20 µg/mL | 20 µg/mL | 15 µg/mL | > 20 µg/mL | 9 µg/mL | – | – | – | – | – | – | – | Non-toxic | – |
| Brc1ccccc1Sc1cc2ccccc2[n+](CCCCCC2CCCCC2)c1.[I-] | 1.3 µg/mL | 0.6 µg/mL | 2.5 µg/mL | 2.5 µg/mL | 20 µg/mL | 2.5 µg/mL | 0.3 µg/mL | 1.4 µg/mL | 2 µg/mL | 10 µg/mL | 5 µg/mL | 1.3 µg/mL | 0.6 µg/mL | 3.2 µg/mL | 0.3 µg/mL | 32 | – | 9.7 µg/mL |
